Screening data deposited in PubChem by several laboratories.
A selection: hits, their analogues and other compounds. The true share with any hit is near 5%.
CSC inhib – cancer stem cell inhibition; cancer stem cell-like cells viability, luminescence; 300,000 compounds, 1.1% hits; inhibition, % at 7.5 µM; AID 2717; in the data active means inhibition above about 75%; inconclusive means no clear call, values can overlap the other calls; tested in HMLE shEcad cells
Mdm2 MdmX PPI – inhibitors of human Mdm2/MdmX interaction; O15151+Q00987; SaOS-2 split-luciferase Mdm2/MdmX complementation, luminescence; 330,000 compounds, 3% hits; inhibition, % at 8 µM;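 active means inhibition of at least 50% at 8 µM in the primary screen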
CHOP UPR activ – apoptotic UPR (CHOP) activation | CHO-CHOP luciferase reporter, luminescence; percent of tunicamycin response over DMSO baseline | 330,000 compounds, 0.34% hits | activation, % at 10 µM | AID 449763;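 active means at 10 µM dose, activation of 40% or more, normalized to positive control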
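System: CHO-CHOP luciferase reporter cell line | Buffer or medium: F12 medium containing 10% fetal bovine serum | Doses: One dose, 10 µM in 0.5% DMSO | Times: 6 h compound exposure at 37 °C after overnight seeding | Signal: Luciferase luminescence | Read-out: % activation vs tunicamycin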
T cruzi inh – T. cruzi replication inhibition; 300,000 compounds, 1.4% hits; T. cruzi beta-gal in NIH3T3, luminescence, 90 h; inhibition, % (test concentration not listed);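 active means mean inhibition across valid replicates above about 55%, limit read from the data; inconclusive means mean below that limit but half or more replicates reach it; inactive means mean below it, under half of replicates reach it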;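 further: signal also drops with host cell toxicity which is not excluded here; higher percent means less beta-gal luminescence so fewer parasites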
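Read-out: Parasite load inhibition, % | Test system: Mouse NIH/3T3 fibroblasts infected with β-gal-expressing T. cruzi Tulahuen C4 | Amount: 5,000 cells/well | Medium: DMEM, 2% fetal bovine serum | Signal: GalScreen β-gal luminescence, detergent lysis, 60 min | Timing: 3 h attach, ≥90 h co-culture | Also added: Tulahuen C4 trypomastigotes, 5000/well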
Beta apoptosis – blocks beta cell apoptosis. INS-1E cytokine-induced death, ATP luminescence, 48 h; percent of positive-control rescue, neutral wells zero. protection from apoptosis, % (test concentration not listed). 300,000 compounds, 0.8% hits;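 active means Every replicate reaches about 75%, or at least half do and their mean reaches it too, limit read from the data; inconclusive means At least half of replicates reach the limit but their mean does not; inactive means Under half of replicates reach the limit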;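 further: higher means more ATP so stronger rescue from cytokine killing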
XBP1 UPR activ – activators of adaptive arm of unfolded protein response (XBP1). 330,000 compounds, 0.33% hits. activation, % at 20 µM. CHO-XBP1 luciferase reporter, IRE1-XBP1 UPR activation, luminescence; percent of tunicamycin response, DMSO as zero;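 active means versus positive control, 20 µM dose yields 30% or more activation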
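Material – CHO cell line with stable XBP1 luciferase reporter · Buffer or medium – F12 plus 10% FBS · Compound – single point, 20 µM final compound, 1% DMSO · Schedule – 16-18 h cell attachment at 37 °C, then 6 h compound exposure · Signal – Steady-Glo luminescence read · Benchmarks – high control tunicamycin 10 µg/mL final, low control DMSO vehicle only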
Mdm2-MdmX conf – human Mdm2/MdmX binding inhibition, confirmed; luminescent assay; inhibition, % at 8 µM; shares compounds with Mdm2 MdmX PPI; 10,000 compounds, 55% hits; in the data active means inhibition above about 40%
FLuc counter – full-length luciferase inhibition in Mdm2/MdmX counter-screen; shares compounds with Mdm2 MdmX PPI; SaOS-2 full-length luciferase counterscreen, luminescence; inhibition, % at 8 µM; 6,200 compounds, 77% hits; AID 504607;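 active means mean inhibition at 8 µM reaching about 37%, which flags the compound as non-specific, limit read from the data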;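 further: p53-null SaOS-2 cells with luciferase driven by a doxycycline-inducible promoter; compound on cells about two nights before reading with doxycycline added after day one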
Hits are given with their value; - = inactive; ? = inconclusive; . = no result shown.

SMILES	CSC inhib	Mdm2 MdmX PPI	CHOP UPR activ	T cruzi inh	Beta apoptosis	XBP1 UPR activ	Mdm2-MdmX conf	FLuc counter
Nc1ccc(C(=O)OCc2nc3cc4ccccc4cc3[nH]2)cc1	-	74	-	-	-	-	82	-
CCOC(=O)N1CCC(NS(=O)(=O)c2cc(Br)cc3c2N(C(=O)CC)CC3)CC1	-	-	-	-	-	-	.	.
O=C1Nc2ccccc2/C1=C/c1ccccc1Cl	-	-	-	-	-	-	.	.
Cc1ccc(S(=O)(=O)N2CCCCC2C)cc1[N+](=O)[O-] (stereo not drawn)	-	-	-	-	-	-	.	.
Cc1ccc(C(=O)O/N=C(\N)c2ccc(Br)cc2)cc1C	-	99	-	-	-	-	83	116
O=C(CN1C(=O)NC2(CCCC2)C1=O)NNC(=O)c1ccc(Cl)cc1	-	-	-	.	-	-	.	.
COc1ccc(-c2c([C@H]3[C@@H]4C=CCC[C@@]4(C)C(=O)N3Cc3ccccc3)ccc3ccccc23)cc1OC	-	-	-	-	-	-	.	.
O=C(Nc1ccc(N2CCCC2)c(Cl)c1)c1cccnc1	-	-	-	-	-	-	.	.
O=C(c1ccc(F)cc1)C1CCN(C(=O)c2ccccc2F)CC1	-	-	-	-	-	-	.	.
COc1ccc(-c2cccc(-c3cc(=O)oc4cc(OC)cc(OC)c34)c2)cc1	.	78	-	.	.	-	54	68
COc1cccc(C(=O)Nc2ccc(N3CCN(C(=O)c4cccs4)CC3)cc2)c1	-	60.6	-	-	-	-	57.2	60.3
O=C(CCS(=O)(=O)c1ccc(Cl)cc1)Nc1nc(-c2ccncc2)cs1	-	97	-	-	-	-	56	-
Nc1nc(-c2ccccc2)c(-c2ccccc2)s1	-	-	-	-	.	-	.	.
Cc1ccc(C(=O)O/N=C(\N)Cc2ccc([N+](=O)[O-])cc2)c(Cl)c1	-	90	-	-	-	-	60	43
C(=N\Nc1cc(N2CCCCC2)ncn1)/c1ccco1	-	-	-	-	-	-	.	.
CCn1cc(C(=O)NCCCO)c(=O)c2cc(F)c(N3CCN(C)CC3)cc21	-	-	-	-	-	-	.	.
COc1cc2c(cc1NC(=O)COc1ccc3ccccc3c1)oc1ccccc12	-	62	-	-	-	-	-	.
O=C1Nc2cc(C(=O)NCCCN3CCOCC3)ccc2S/C1=C/c1cccc(Cl)c1	-	73	-	-	-	-	-	.
C=CCN(c1ccccc1)S(=O)(=O)c1cccc(C(=O)NCC(c2cccs2)N2CCOCC2)c1 (stereo not drawn)	.	-	-	-	-	-	.	.
N/C(=N\OC(=O)c1ccoc1)c1ccc(Br)cc1	-	-	-	-	-	-	.	.
O=C(Nc1cccnc1)c1ccc([N+](=O)[O-])o1	-	-	-	-	-	-	.	.
CC[n+]1c(/C=C/c2c[nH]c3ccccc23)ccc2cc(C)ccc21	.	72	-	.	.	-	56	73
COc1ccc(NC(=O)c2ccc(NC(=O)c3cccs3)cc2)cc1	-	66.8	-	-	-	-	-	.
CCn1cc([N+](=O)[O-])c(C(=O)N2N=C(c3ccc4ccccc4c3)CC2c2ccccc2O)n1 (stereo not drawn)	-	61	-	-	-	-	59	86
O=C1Nc2cc(C(=O)NCCCN3CCCC3)ccc2S/C1=C\c1ccccc1	-	-	-	-	.	-	.	.
O=C(Oc1c(-c2ccccc2Cl)oc2ccccc2c1=O)c1ccc(Cl)cc1	-	67	-	-	-	-	53	48
